Where two headings read alike, the source gives them in different places.
Legend:
MDA-MB-231 = assay: Cytotoxicity assay; format: cell-based; settings: read-out: IC50 (50% inhibitory concentration), MDA-MB-231; human breast cancer, 48 hours, 1% FBS, mean ± SD
In short: (§1)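 Cells grown at 37 °C, 5% CO2 with 10% FBS (HepG2.2.15 in DMEM; MDA-MB-231 in DMEM/F12 1:1) and trypsinised and trypan blue-counted 24 h before. Seeded at 2.5 × 10^3 per well overnight, then exposed in quadruplicate to 100–6.25 μM plus 0 μM in 1% FBS medium for 48 h. Crystal violet stain, water wash, SDS solubilisation, A595. IC50 from linear regression of concentration against inhibition rate.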

HEPG2.2.15 = assay: Cytotoxicity assay; format: cell-based; settings: read-out: IC50 (50% inhibitory concentration), HEPG2.2.15; human hepatocellular carcinoma, HBV transformed, 48 hours, 1% FBS, mean ± SD
In short: as §1

MCF-7 = assay: Cytotoxicity assay; format: cell-based, human; settings: read-out: IC50 (50% inhibitory concentration), MCF-7
In short: (§2)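 HepG2 cells (DMEM) or MCF-7 cells (RPMI-1640), each with 10% FBS, at 37 °C and 5% CO2. Cells were trypsinised, counted by trypan blue and seeded at 2.5 × 10^3 cells/well overnight. Test compound at 100, 50, 25, 12.5, 6.25 and 0 μM in 1% FBS medium, quadruplicate, 48 h. Adherent cells stained with 0.02% crystal violet, washed with water, dye dissolved in 1% SDS, A595. IC50 by linear regression of concentration against inhibition rate.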

HEPG2 = assay: Cytotoxicity assay; format: cell-based, human; settings: read-out: IC50 (50% inhibitory concentration), HEPG2
In short: as §2

SARS-CoV-2 3CL protease = SARS-CoV-2 3CL protease (Severe acute respiratory syndrome coronavirus 2, UniProt P0DTD1); assay: In vitro inhibitory activity assay of 3CL protease; format: biochemical; settings: read-out: inhibitory activity against 3CL protease
[1] = human breast cancer, 48 hours, 1% FBS, mean ± SD
[2] = human hepatocellular carcinoma, 48 hours, 1% FBS, mean ± SD

Row | Compound | IC50 (MDA-MB-231) [µM] | IC50 (HEPG2.2.15) [µM] | IC50 (MCF-7; [1]) [µM] | IC50 (HEPG2; [2]) [µM] | inhibition at 50 µM (SARS-CoV-2 3CL protease) [%] | IC50 (MCF-7; Homo sapiens, MCF7, 48 h) [µM] | IC50 (HEPG2; Homo sapiens, HepG2, 48 h) [µM]
1 | 3-(((1-(2-Hydroxyethyl)-5-nitro-1H-benzo[d]imidazole-2-yl)methyl)thio)-2-(pyridin-3-ylmethyl)isoquinolin-1(2H)-one [9c] | > 100 | > 100 | > 100 | > 100 |  |  | 
2 | 3-(((1H-Benzo[d]imidazole-2-yl)methyl)thio)-2-(pyridin-3-ylmethyl)isoquinolin-1(2H)-one [9a] | > 100 | > 100 | > 100 | > 100 |  |  | 
3 | O=C(Cn1cnc2ccccc2c1=O)Nc1ccc(O)cc1[N+](=O)[O-] [4a, N-(4-Hydroxy-2-nitrophenyl)-2-(4-oxoquinazolin-3(4H)-yl)acetamide] |  |  |  |  | > 50 | > 100 | > 100
4 | O=C(Cn1cnc2ccccc2c1=O)Nc1cc(Cl)ccc1O [4b, N-(5-Chloro-2-hydroxyphenyl)-2-(4-oxoquinazolin-3(4H)-yl)acetamide] |  |  |  |  |  | > 100 | > 100
5 | COc1ccc(NC(=O)Cn2cnc3ccccc3c2=O)c([N+](=O)[O-])c1 [4c, N-(4-methoxy-2-nitrophenyl)-2-(4-oxoquinazolin-3(4H)-yl)acetamide] |  |  |  |  | > 50 | > 100 | > 100
6 | Cc1ccc(NC(=O)Cn2cnc3ccccc3c2=O)c(O)c1 [4d, N-(2-Hydroxy-4-methylphenyl)-2-(4-oxoquinazolin-3(4H)-yl)acetamide] |  |  |  |  |  | > 100 | > 100
7 | O=C(Cn1cnc2ccccc2c1=O)Nc1ccccc1O [4e, N-(2-Hydroxyphenyl)-2-(4-oxoquinazolin-3(4H)-yl)acetamide] |  |  |  |  |  | > 100 | 54.9 ± 15.2
8 | O=C(Cn1cnc2ccccc2c1=O)Nc1ncccc1O [4f, N-(3-Hydroxypyridin-2-yl)-2-(4-oxoquinazolin-3(4H)-yl)acetamide] |  |  |  |  |  | > 100 | > 100
9 | COc1ccc(NC(=O)Cn2cnc3ccccc3c2=O)c(N)c1 [4g, N-(2-Amino-4-methoxyphenyl)-2-(4-oxoquinazolin-3(4H)-yl)acetamide] |  |  |  |  |  | > 100 | > 100
10 | O=C(Cn1cnc2ccccc2c1=O)NCc1cccnc1 [4h, 2-(4-Oxoquinazolin-3(4H)-yl)-N-(pyridin-3-ylmethyl)acetamide] |  |  |  |  |  | 58.2 ± 8.04 | 51.4 ± 10.2
11 | O=C(Cn1cnc2ccccc2c1=O)Nc1nccs1 [4i, 2-(4-Oxoquinazolin-3(4H)-yl)-N-(thiazol-2-yl)acetamide] |  |  |  |  |  | > 100 | 47.7 ± 16.2
12 | O=c1c2ccccc2nc(S)n1Cc1cccnc1 [compound 5, 2-Mercapto-3-(pyridin-3-ylmethyl)quinazolin-4(3H)-one] |  |  |  |  |  | > 100 | > 100
